This is an account of results in ChEMBL document CHEMBL1149738, “New cytotoxic scalarane sesterterpenes from the Dictyoceratid sponge Strepsichordaia lendenfeldi” (J Nat Prod, 1992).

Converted amounts (≈) assume the structure as drawn. The source made the active and inactive calls. The rule behind the calls is not given here. Where only a bound is given, the exact number is not on record here.

One series relates to A549. Description: Cytotoxicity against human A549 cells. It is filed as functional, cell-based. The method, boiled down: (§1)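 Cultured tumour and normal cell lines: P-388 (lymphoid neoplasm, DBA/2 mouse), A-549 (human lung carcinoma), HT-29 (human colon carcinoma) and CV-1 (monkey kidney fibroblast). Potency was expressed as approximate IC50 values in μg/ml.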
Another series relates to Bacillus subtilis. Description: Antimicrobial activity against Bacillus subtilis. It is filed as functional, organism-based.
A further series deals with P388. Put plainly: Cytotoxicity against DBA/2 mouse P388 cells. It is filed as functional, cell-based. The conditions noted are these: DBA/2, P388. In short, it runs like this:
as §1

The next series relates to HT-29. Put plainly: Cytotoxicity against human HT-29 cells. It is filed as functional, cell-based. The method, boiled down:
as §1

The nature of series [1]: Cytotoxicity against african green monkey CV1 cells. It is filed as cell-based. The note with it: chlorocebus aethiops, cv-1. In short, it runs like this: as §1
Another series has as its system Staphylococcus aureus. Description: Antimicrobial activity against Staphylococcus aureus. It counts as functional, organism-based.

Consider `CCC(=O)OC(CC)CC(=O)O[C@H]1C[C@@H]2[C@@]3(C)CCC[C@](C)(CC)[C@@H]3CC[C@@]2(C)[C@@H]2CC=C(C(C)=O)[C@H](C=O)[C@@]12C` (stereo partly drawn), for which the IC50 was 0.21 µg/mL (≈ 0.368 µM) with A549 and less than 0.12 µg/mL with P388. Further, the result with Bacillus subtilis was Active.

On to `CCC(O)CC(=O)O[C@H]1C[C@H]2[C@]3(C)CC[C@H]4[C@@](C)(CC)CCC[C@]4(C)[C@H]3C[C@H](OC(C)=O)[C@]2(C)[C@@H](C=O)[C@@H]1C(C)=O` (stereo partly drawn), for which the IC50 in the series on A549 and with P388 was 0.5 µg/mL (≈ 0.87 µM) in each case. Further, in the series with HT-29, the outcome was Active. The outcome in series [1] was Active.

For `CC[C@@]1(C)CCC[C@]2(C)[C@H]3C[C@H](OC(C)=O)[C@]4(C)[C@@H](C=O)[C@H](C(C)=O)[C@@H](O)C[C@H]4[C@]3(C)CC[C@@H]12`, the IC50 with A549 and in the series with P388 was 0.1 µg/mL (≈ 0.211 µM) throughout. Besides, the outcome with HT-29 was Active. Further, the outcome in series [1] was Active.

For the compound `CC[C@@]1(C)CCC[C@]2(C)[C@H]3C[C@H](OC(C)=O)[C@]4(C)[C@@H](C=O)[C@H](C(C)=O)[C@@H](OC(C)=O)C[C@H]4[C@]3(C)CC[C@@H]12`, the half-maximal inhibitory concentration (IC50) in the series on A549 amounted to 0.88 µg/mL (≈ 1.7 µM); in the series on P388, 0.91 µg/mL (≈ 1.76 µM). Also, in the series on Bacillus subtilis, the result was Active.

On to `CCC(CC(=O)O[C@H]1C[C@@H]2[C@@]3(C)CCC[C@](C)(CC)[C@@H]3CC[C@@]2(C)[C@@H]2CC=C(C(C)=O)[C@H](C=O)[C@@]12C)OC(C)=O` (stereo partly drawn), for which the half-maximal inhibitory concentration (IC50) with A549 is 0.25 µg/mL (≈ 0.449 µM); in the series on P388 it was less than 0.12 µg/mL. The result with Bacillus subtilis was Active.

Take `CCC(=O)O[C@H]1C[C@H]2[C@]3(C)CC[C@H]4[C@@](C)(CC)CCC[C@]4(C)[C@H]3C[C@H](OC(C)=O)[C@]2(C)[C@@H](C=O)[C@@H]1C(C)=O`: the IC50 with A549 and in the series with P388 was 0.67 µg/mL (≈ 1.26 µM) throughout. Besides, the result in the series with Bacillus subtilis was Active.

`CC[C@@]1(C)CCC[C@]2(C)[C@H]3C[C@H](OC(=O)CC(C)OC(C)=O)[C@]4(C)[C@@H](C=O)C(C(C)=O)=CC[C@H]4[C@]3(C)CC[C@@H]12` (stereo partly drawn): the IC50 with A549 and in the series on P388 was 0.2 µg/mL (≈ 0.368 µM) throughout. Also, the outcome in the series with HT-29 was Active. The outcome in series [1] was Active.

Consider `CC[C@@]1(C)CCC[C@]2(C)[C@H]3C[C@H](OC(C)=O)[C@]4(C)[C@@H](C=O)[C@H](C(C)=O)[C@@H](OC(=O)C[C@@H](C)O)C[C@H]4[C@]3(C)CC[C@@H]12`, for which the values for the IC50 with A549 and in the series with P388 were 0.66 µg/mL (≈ 1.18 µM) and 0.23 µg/mL (≈ 0.41 µM), respectively. Further, the result in the series on Bacillus subtilis and with Staphylococcus aureus was Active.
